The results in this text go back to ChEMBL document CHEMBL1828520, “Anti-AIDS agents 86. Synthesis and anti-HIV evaluation of 2',3'-seco-3'-nor DCP and DCK analogues” (Eur J Med Chem, 2011).

Data set [1] deals with Human immunodeficiency virus 1. Put plainly: Antiviral activity against HIV1 RTMDR in human […] cells after 48 hrs by luciferase reporter gene assay. It counts as functional, organism-based. The conditions noted are these: Human immunodeficiency virus 1, RTMDR. In short, it runs like this: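 Single-round infection of TZM-bl cells with 200 TCID50 virus plus test sample in eight fourfold dilutions; 48 h incubation, then Bright Glo luciferase read. Highest tested concentration 20 μM.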
Background: Reporter assays use an easily measured gene product as a stand-in for the process of interest.

Data set [2] deals with Human immunodeficiency virus 1. Kind of data set: Antiviral activity against HIV 1 NL4-3 infected in human TZM-bl cells after 48 hrs by luciferase reporter gene assay. Particulars: Human immunodeficiency virus 1, NL4-3, TZM-bl. Format: functional, organism-based. In short, it runs like this: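 Single-round infection of TZM-bl cells with HIV-1 NL4-3 at 200 TCID50, in the presence of eight fourfold serial dilutions of compound. After 48 h, luciferase was read as RLU. Highest concentration tested was 20 μM.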

The nature of data set [3]: Ratio of CC50 for human TZM-bl cells to EC50 for HIV 1 RTMDR infected in human TZM-bl cells.
The nature of data set [4]: Ratio of CC50 for human TZM-bl cells to EC50 for HIV 1 NL4-3 infected in human TZM-bl cells.
Data set [5] is described as follows: Cytotoxicity against human TZM-bl cells assessed as cell viability. Format: cell-based. The essentials: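 TZM-bl cells (1 × 10^5 cells/mL) exposed to various compound concentrations in parallel with the antiviral assay timing. Averaged from at least three independent experiments.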
Data set [6] in a line: Chemical stability of the compound in 1% HCl assessed as compound remaining at 1 min by HPLC analysis. It counts as physicochemical. The conditions noted are these: read-out: Stability. In short, it runs like this:
(§1)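 Compound (1 mg) dissolved in MeOH (0.5 mL), 1% HCl (0.2 mL) added, shaken at room temperature. Remaining compound measured by reversed-phase HPLC (ODS2 column, 30% water/70% MeOH) as area % purity at the stated time.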

The nature of data set [7]: Chemical stability of the compound in 1% HCl assessed as compound remaining at 30 min by HPLC analysis. The conditions noted are these: read-out: Stability. It counts as physicochemical. The essentials: as §1

A word on the EC50: it is the concentration at which the effect is half-maximal. A lower EC50 goes with an effect from little substance. By CC50 is commonly meant the concentration giving 50% cytotoxicity.

The structures appear in SMILES notation. A value given as a limit tells only on which side of the number the result lay.

As for `CCOc1ccc2c(=O)cc(CC)oc2c1CN1CCN(C(=O)C(=O)c2ccccc2)CC1`, the EC50 stood at 16.3 µM in data set [1] and 16.7 µM in data set [2]. The figures for the “Ratio CC50/EC50” value in data set [3] and in data set [4] were above 1.37 and above 1.33, respectively. Moreover, the CC50 in data set [5] was above 22.3 µM.

Turning to `CCc1cc(=O)c2ccc3c(c2o1)[C@@H](OC(=O)C12CCC(C)(C(=O)O1)C2(C)C)[C@@H](OC(=O)C12CCC(C)(C(=O)O1)C2(C)C)C(C)(C)O3` (some centres not stated), the remaining at […] in data set [6] was 100%. Besides, the EC50 amounted to 0.2 µM in data set [1] and 0.12 µM in data set [2]. For the same molecule, the “Ratio CC50/EC50” value in data set [3] is on record as 71.25; in data set [4] it was 118.75. Moreover, the CC50 in data set [5] is 14.2 µM. In addition, the remaining at 0.5 h in data set [7] came out at 91%.

Take `CCOc1ccc2c(=O)cc(CC)oc2c1CN1CCN(C(=O)C(=O)c2c[nH]c3ccccc23)CC1`: the EC50 in data set [1] and in data set [2] was above 20.5 µM each time. Moreover, the CC50 in data set [5] is above 20.5 µM.

In the case of `Cc1cc(=O)oc2c3c(ccc12)OC(C)(C)[C@H](OC(=O)[C@@]12CC[C@@](C)(C(=O)O1)C2(C)C)[C@@H]3OC(=O)[C@@]12CC[C@@](C)(C(=O)O1)C2(C)C`, the remaining at […] in data set [6] was found to be 100%. In addition, in data set [7], the remaining at 0.5 h amounted to 64%.

In turn, `CCc1cc(=O)c2ccc(OCc3cccc(C(=O)OC)c3)c(COC(=O)C34CCC(C)(C(=O)O3)C4(C)C)c2o1` (configuration not stated) came in with an EC50 in data set [2] of 0.93 µM. In addition, in data set [4], the “Ratio CC50/EC50” value is reported as 39.2. In addition, the CC50 in data set [5] is above 36.5 µM.

In data set [2], `CCc1cc(=O)c2ccc(OCc3cc(OC)cc(OC)c3)c(COC(=O)C34CCC(C)(C(=O)O3)C4(C)C)c2o1` (configuration not stated) showed an EC50 of 22.2 µM. In data set [4], the “Ratio CC50/EC50” value amounted to 1.64. Moreover, the cytotoxic concentration (CC50) in data set [5] was above 36.3 µM.

As to `CCOc1ccc2c(=O)cc(CC)oc2c1CN1CCN(C(=O)C(=O)c2cccs2)CC1`, the figures for the EC50 in data set [1] and in data set [2] were 16.9 µM and above 22 µM, respectively. Besides, the “Ratio CC50/EC50” value in data set [3] is 1.3. Further, the CC50 in data set [5] was above 22 µM.
